From ChEMBL document CHEMBL1121831 (1981)
pIC50: −log10 of the molar value.

Assays:
[1] = target: Dihydrofolate reductase (Lactobacillus casei) (UniProt P00381); test: Compound is evaluated for binding to Lactobacillus casei dihydrofolate reductase using kinetic assay; conditions: Lacticaseibacillus casei
L1210 [2] = test: Compound is tested for the inhibition of growth of murine leukemia cells (L1210); type: functional; conditions: Mus musculus, read-out: ID50 (the source's name)
Method in brief: (§1)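 CEM human lymphoblastic and L1210 murine leukemia cells were grown in culture with drug for 48 h, at concentrations up to 10 μM. The read-out was growth inhibition, given as ID50 or, where ID50 was not reached, as percent inhibition at 10 μM. Values are averages of triplicate experiments.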

[3] = target: T1, Dihydrofolate reductase (Mus musculus) (UniProt P00375); test: Compound is evaluated for binding to L1210 mouse leukemia cells dihydrofolate reductase using ligand-binding assay
T1 sequence (whole entry): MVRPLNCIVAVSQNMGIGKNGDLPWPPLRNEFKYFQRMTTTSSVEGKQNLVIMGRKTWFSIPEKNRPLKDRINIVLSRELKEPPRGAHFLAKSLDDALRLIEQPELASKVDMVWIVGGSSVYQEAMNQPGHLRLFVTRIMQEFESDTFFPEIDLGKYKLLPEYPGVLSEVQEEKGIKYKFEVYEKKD

CCRF-CEM [4] = test: Compound is tested for the inhibition of growth of human lymphoblastic leukemia cells (CEM); type: functional; conditions: read-out: ID50 (the source's name); method in brief: as §1
L1210 [5] = test: Compound is evaluated for activity against L1210 leukemia in mice, at dose 160 mg/kg; type: functional, Mus musculus
Method in brief: (§2)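 B6D2F1 mice were inoculated ip with 10^5 L1210 cells on day 0. Test agents were given ip on days 1, 4 and 7 in 10% Tween 80 or a 1:1:8 emulphor-ethanol-water suspension; MTX was given ip as the disodium salt in water. Groups were mostly five mice. Read-out was median survival of treated vs control mice (days) and % increase in life span.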

L1210 [6] = test: Compound is evaluated for activity against L1210 leukemia in mice, at dose 80 mg/kg; type: functional, Mus musculus; method in brief: as §2
L1210 [7] = test: Compound is evaluated for increase in life span against L1210 leukemia in mice, at dose 160 mg/kg; type: functional; conditions: Mus musculus
Method in brief: (§3)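 B6D2F1 mice were inoculated ip with 10⁵ L1210 cells on day 0. Drug was given ip on days 1, 4 and 7 (q3d) as a suspension in 10% Tween 80 or 1:1:8 emulphor–ethanol–water, or as the disodium salt in water. The read-out was median survival of treated versus control mice (T/C, days), expressed as % increase in life span.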

L1210 [8] = test: Compound is evaluated for increase in life span against L1210 leukemia in mice, at dose 80 mg/kg; type: functional; conditions: Mus musculus; method in brief: as §3
Mus musculus [9] = test: Compound is evaluated for activity against L1210 leukemia in mice, at dose 80 mg/kg expressed as T/C=11/9; type: functional; method in brief: as §2
Mus musculus [10] = test: Compound is evaluated for activity against L1210 leukemia in mice, at dose 160 mg/kg expressed as T/C=13/9; type: functional; method in brief: as §2
L1210 [11] = test: Compound is evaluated for activity against L1210 leukemia in mice, at dose 15 mg/kg in experiment 1; type: functional, Mus musculus; method in brief: as §2
L1210 [12] = test: Compound is evaluated for activity against L1210 leukemia in mice, at dose 20 mg/kg in experiment 2; type: functional, Mus musculus; method in brief: as §2
L1210 [13] = test: Compound is evaluated for activity against L1210 leukemia in mice, at dose 40 mg/kg in experiment 2; type: functional, Mus musculus; method in brief: as §2
L1210 [14] = test: Compound is evaluated for activity against L1210 leukemia in mice, at dose 7.5 mg/kg in experiment 1; type: functional, Mus musculus; method in brief: as §2
L1210 [15] = test: Compound is evaluated for percent increase in life span against L1210 leukemia in mice, at dose 20 mg/kg in experiment 2; type: functional; conditions: Mus musculus; method in brief: as §3
L1210 [16] = test: Compound is evaluated for percent increase in life span against L1210 leukemia in mice, at dose 40 mg/kg in experiment 2; type: functional; conditions: Mus musculus; method in brief: as §3
L1210 [17] = test: Compound is evaluated for percent increase in life span against L1210 leukemia in mice, at dose 7.5 mg/kg in experiment 1; type: functional; conditions: Mus musculus; method in brief: as §3
L1210 [18] = test: Compound is evaluated for percent increase in life span against L1210 leukemia in mice, at dose 15 mg/kg in experiment 1; type: functional; conditions: Mus musculus; method in brief: as §3
Mus musculus [19] = test: Compound is evaluated for activity against L1210 leukemia in mice, at dose 7.5 mg/kg expressed as T/C in experiment 1; type: functional; method in brief: as §2
Mus musculus [20] = test: Compound is evaluated for activity against L1210 leukemia in mice, at dose 15 mg/kg expressed as T/C in experiment 1; type: functional; method in brief: as §2
Mus musculus [21] = test: Compound is evaluated for activity against L1210 leukemia in mice, at dose 20 mg/kg expressed as T/C in experiment 2; type: functional; method in brief: as §2
Mus musculus [22] = test: Compound is evaluated for activity against L1210 leukemia in mice, at dose 40 mg/kg expressed as T/C in experiment 2; type: functional; method in brief: as §2
CCRF-CEM [23] = test: Compound was tested for the inhibition of growth of human lymphoblastic leukemia cells (CEM); type: functional; conditions: read-out: ID50 (the source's name); method in brief: as §1
L1210 [24] = test: Compound was tested for the inhibition of growth of murine leukemia cells (L1210); type: functional; conditions: Mus musculus, read-out: ID50 (the source's name); method in brief: as §1
RBL-1 = test: Compound was tested for the inhibition of growth of rat basophilic leukemia (RBL) cells; type: functional; conditions: read-out: ID50 (the source's name)
CCRF-CEM (Homo sapiens) = test: Percent inhibition of human lymphoblastic leukemia cell growth (48h) at 10 uM
L1210 [25] = test: Compound was evaluated for activity against L1210 leukemia in mice, at dose 7.5 mg/kg in experiment 1; type: functional, Mus musculus; method in brief: as §2
Mus musculus [26] = test: Compound is evaluated for activity against L1210 leukemia in mice, at dose 40 mg/kg expressed as T/C in experiment 2=12/9; type: functional; method in brief: as §2
Mus musculus [27] = test: Compound was evaluated for activity against L1210 leukemia in mice, at dose 7.5 mg/kg expressed as T/C in experiment 1=14/10; type: functional; method in brief: as §2
Mus musculus [28] = test: Compound is evaluated for activity against L1210 leukemia in mice, at dose 15 mg/kg expressed as T/C in experiment 1=14/10; type: functional; method in brief: as §2
Mus musculus [29] = test: Compound is evaluated for activity against L1210 leukemia in mice, at dose 20 mg/kg expressed as T/C in experiment 2=16/9; type: functional; method in brief: as §2

Dihydrofolate reductase (Lactobacillus casei), sequence (P00381 whole entry): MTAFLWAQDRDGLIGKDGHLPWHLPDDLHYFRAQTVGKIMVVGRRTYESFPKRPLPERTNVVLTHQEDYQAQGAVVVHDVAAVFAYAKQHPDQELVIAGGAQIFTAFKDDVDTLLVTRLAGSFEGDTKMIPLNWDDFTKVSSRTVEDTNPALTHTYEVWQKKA

Structure (SMILES) | ID50 [1] [nM] | pIC50 (L1210 [2]) | ID50 [3] [nM] | pIC50 (CCRF-CEM [4]) | MTX equivalent (L1210 [11]) [mg/kg] | MTX equivalent (L1210 [12]) [mg/kg] | MTX equivalent (L1210 [13]) [mg/kg] | ILS at 20 mg/kg (L1210 [15]) [%] | ILS at 40 mg/kg (L1210 [16]) [%] | ILS at 7.5 mg/kg (L1210 [17]) [%] | ILS at 15 mg/kg (L1210 [18]) [%] | pIC50 (RBL-1) | further results
CN(Cc1cnc2nc(N)nc(N)c2n1)c1ccc(C(=O)NC(CCC(=O)N2CCCCC2)C(=O)N2CCCCC2)cc1 (configuration not stated) | 250 | < 5.00 | 12 |  |  |  |  |  |  |  |  |  | 
CN(Cc1cnc2nc(N)nc(N)c2n1)c1ccc(C(=O)NC(CCC(=O)NCc2ccc(Cl)cc2)C(=O)NCc2ccc(Cl)cc2)cc1 (configuration not stated) | 2300 | 5.18 | 180 | < 5.00 |  |  |  |  |  |  |  |  | MTX equivalent (L1210 [5]): 130 mg/kg; MTX equivalent (L1210 [6]): 65 mg/kg; ILS at 160 mg/kg (L1210 [7]): 44%; ILS at 80 mg/kg (L1210 [8]): 22%; Median T/C (Mus musculus [9]): 11 days; Median T/C (Mus musculus [10]): 13 days
CN(Cc1cnc2nc(N)nc(N)c2n1)c1ccc(C(=O)NC(CCC(=O)NO)C(=O)O)cc1 (configuration not stated) | 30 | 7.21 | 4.8 | 6.60 | 14.6 | 19.4 | 38.8 | 89 | 111 | 50 | 60 |  | MTX equivalent (L1210 [14]): 7.3 mg/kg; Median T/C (Mus musculus [19]): 15 days; Median T/C (Mus musculus [20]): 16 days; Median T/C (Mus musculus [21]): 17 days; Median T/C (Mus musculus [22]): 19 days
CN(Cc1cnc2nc(N)nc(N)c2n1)c1ccc(C(=O)NC(CCC(=O)NC23CC4CC(CC(C4)C2)C3)C(=O)NC23CC4CC(CC(C4)C2)C3)cc1 (configuration not stated) | 6300 |  | 3100 |  |  |  |  |  |  |  |  | 5.80 | pIC50 (CCRF-CEM [23]): < 5.00; pIC50 (L1210 [24]): 5.47; inhibition at 10 µM (CCRF-CEM (Homo sapiens)): 38%
CN(Cc1cnc2nc(N)nc(N)c2n1)c1ccc(C(=O)NC(CCC(=O)NN)C(=O)NN)cc1 (configuration not stated) | 360 | 6.02 | 20 | 5.12 | 14.2 | 18.8 | 37.6 | 77 | 33 | 40 | 40 | 6.02 | MTX equivalent (L1210 [25]): 7.1 mg/kg; Median T/C (Mus musculus [26]): 12 days; Median T/C (Mus musculus [27]): 14 days; Median T/C (Mus musculus [28]): 14 days; Median T/C (Mus musculus [29]): 16 days
